From PMC4324449 (ACS Chemical Biology, 2014)

Columns and labels:
[1] = Self-association by concentration-dependent UV–vis absorption; format: physicochemical; details: for self-association by UV–vis, in words: concentration-dependent λmax, Tris buffer pH 7.4
Method in brief: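 Absorption spectra recorded over a foldamer dilution series in 10 or 1 mm cuvettes. λmax plotted against concentration and fitted to a monomer-hexamer equilibrium, with monomer and hexamer λmax as fitted variables. Salt series run in 0.05 M Tris, pH 7.4, at varying NaCl, with all salt conditions fitted globally.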

[2] = Self-association by ITC heats of dilution; format: physicochemical; details: dilution in TBS, 25 °C
Method in brief: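 Heats of dilution at 25 °C. Foldamer at 1 mM in TBS (0.050 M Tris, 0.150 M NaCl, pH 7.4) injected serially into TBS in the calorimetric cell. Heat per injection taken from the integrated peak area, normalized over accumulated additions and plotted against final foldamer concentration. Fitted to a monomer-dimer-hexamer or monomer-hexamer model, depending on the foldamer.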

Substance | pK(hex-mon) UV–vis ([1]; concentration dependence of λmax in TBS pH 7.4, monomer-hexamer fit, K in M5) | self-association by UV–vis, in words [1] | self-assembly by ITC, in words [2]
(Lys-Sal)3-CONH2 [Compound 8] | <15 | did not show any spectral changes at concentrations as high as 500 μM | 
(Lys-Sal)4-COOH [Compound 2] |  | did not appear to associate at all over this concentration range | very weak to no self-assembly
(D-Cit-Sal)4-CONH2 [Compound 7] |  | did not appear to show significant dissociation | 
